From ChEMBL document CHEMBL5653612, “Catalytic site remodelling of the DOT1L methyltransferase by selective inhibitors” (Nat Commun, 2012) come the findings set out here.

A short description of series [1]: Apparent permeability across apical to basolateral side in human Caco-2 cells at 10 uM incubated for 90 mins at pH 7.4 by LC/MS analysis. The following applies: Caco-2, pH 7.4. The format is ADME, cell-based.
Series [2] in a line: Apparent permeability across basolateral to apical side in human Caco-2 cells at 10 uM incubated for 90 mins at pH 7.4 by LC/MS analysis. The following applies: Caco-2, pH 7.4. It counts as ADME, cell-based.
In series [3] the target is T1, Histone-lysine N-methyltransferase, H3 lysine-79 specific (Homo sapiens, UniProt Q8TEK3). The series can be described thus: Inhibition of recombinant N-terminal DOT1L (1 to 420 residues) (unknown origin) expressed in Escherichia coli (DE3) using [3H]-SAM as substrate preincubated for 30 mins followed by substrate addition and measured after 2 hrs by Topcount reader analysis.

For series [4], the target named is T1, Histone-lysine N-methyltransferase, H3 lysine-79 specific. Briefly: Binding affinity to recombinant N-terminal DOT1L (1 to 420 residues) (unknown origin) expressed in Escherichia coli (DE3) assessed as dissociation constant by SPR analysis.
The target is the same in series [5]. The series can be described thus: Binding affinity to recombinant N-terminal DOT1L (1 to 420 residues) (unknown origin) expressed in Escherichia coli (DE3) assessed as dissociation constant by surface plasmon resonance assay.
The subject of series [6] is MV4-11. The series can be described thus: Downregulation of H3K79me2 in human MV4-11 cells habouring MLL/AF4 fusion protein measured upto 48 hrs by immuno blot analysis. It counts as functional, cell-based.
Series [7] in a line: cells. The following applies: Homo sapiens, A-431.
Series [8] has as its target DNA (cytosine-5)-methyltransferase 1 (Homo sapiens) (UniProt P26358). The series can be described thus: Inhibition of DNMT1 (unknown origin) using ds-DNA peptide in presence of SAM. The method in brief:
(§1)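 Radiometric methyltransferase panel in which 3H-SAM, at or below each enzyme's Km, methylates biotinylated peptide substrates. They were quenched with 7.5 M guanidine-HCl, diluted, captured on streptavidin flash plates for 1 h, and counted by scintillation.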

The target of series [9] is Histone-lysine N-methyltransferase KMT5C (Homo sapiens) (UniProt Q86Y97). The series can be described thus: Inhibition of SUV420H2 (unknown origin) using H4 K20Me1 peptide in presence of SAM. An outline of the steps:
as §1

Series [10] addresses N-lysine methyltransferase KMT5A (Homo sapiens) (UniProt Q9NQR1). The series can be described thus: Inhibition of SETD8 (unknown origin) using […] in presence of SAM. The method in brief: as §1
The target of series [11] is Histone-lysine N-methyltransferase EHMT2 (Homo sapiens) (UniProt Q96KQ7). The series can be described thus: Inhibition of G9a (unknown origin) using H3 1-25 peptide in presence of SAM. The method in brief: as §1
Series [12] concerns the target T2, Protein arginine N-methyltransferase 5 (Homo sapiens, UniProt O14744). The series can be described thus: Inhibition of human PRMT5. An outline of the steps:
as §1

The target in series [13] is Histone-lysine N-methyltransferase EHMT1 (Homo sapiens) (UniProt Q9H9B1). The series can be described thus: Inhibition of EHMT1 (unknown origin) using H3 1-25 peptide in presence of SAM. The method in brief: as §1
Series [14] has as its target Histone-lysine N-methyltransferase 2A (Homo sapiens) (UniProt Q03164). Briefly: Inhibition of MLL (unknown origin) using H3 1-25 peptide in presence of SAM. The method in brief:
as §1

For series [15], the system named is MOLM-13. Briefly: Downregulation of H3K79me2 in human MOLM-13 cells measured for 3 to 7 days by immuno blot analysis. The format is functional, cell-based. Particulars: dose 1.0 µM, time 3-7 day. The method in brief: (§2)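 Exponentially growing Molm13 cells were plated at 2 × 10^5 per well in 2 ml and exposed to 1 μM compound or DMSO for the indicated times. Extracted histones (3 μg) were run on 10% Bis-Tris gels and transferred to nitrocellulose. Blots were probed with primary antibody (1:1000 in 5% milk/TBS-T), then anti-rabbit secondary, with chemiluminescent detection.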

The species entered for series [16] is Homo sapiens. The series can be described thus: Inhibition of PRC2 (unknown origin) using H3 21-44 peptide in presence of SAM. An outline of the steps: as §1
Series [17] has as its target Protein arginine N-methyltransferase 3 (Homo sapiens) (UniProt O60678). The series can be described thus: Inhibition of PRMT3 (unknown origin) using H3 1-24 peptide in presence of SAM. An outline of the steps: as §1
For series [18], the target named is Histone-lysine N-methyltransferase SUV39H2 (Homo sapiens) (UniProt Q9H5I1). The series can be described thus: Inhibition of SUV39H2 (unknown origin) using H3 1-25 peptide in presence of SAM. The method in brief:
as §1

A short description of series [19]: cells. Particulars: Homo sapiens, MCF-10A.
For series [20], the target named is Histone-lysine N-methyltransferase KMT5B (Homo sapiens) (UniProt Q4FZB7). Briefly: Inhibition of […] (unknown origin) using H4 K20Me1 peptide in presence of SAM. An outline of the steps:
as §1

Series [21] has as its target Histone-lysine N-methyltransferase SETDB1 (Homo sapiens) (UniProt Q15047). Briefly: Inhibition of SETDB1 (unknown origin) using H3 1-25 peptide in presence of SAM. The method in brief: as §1
For series [22], the target named is Histone-lysine N-methyltransferase SETD7 (Homo sapiens) (UniProt Q8WTS6). The series can be described thus: Inhibition of SETD7 (unknown origin) using H3 1-25 peptide in presence of SAM. The method in brief:
as §1

Series [23] deals with T2, Protein arginine N-methyltransferase 5. The series can be described thus: Inhibition of PRMT5 (unknown origin) using H4 1-24 peptide in presence of SAM. An outline of the steps: as §1
In series [24] the test system is MOLM-13. The series can be described thus: Downregulation of H3K79me2 in human MOLM-13 cells at 1 uM by immuno blot analysis. It counts as functional, cell-based. The following applies: time 3-7 day, TDE = time-dependent effect. An outline of the steps:
as §2

The source made the active and inactive calls. The calls are words filed in the database; no cut-off is given here.

T1 sequence (Q8TEK3 whole entry, the tested form may be a part): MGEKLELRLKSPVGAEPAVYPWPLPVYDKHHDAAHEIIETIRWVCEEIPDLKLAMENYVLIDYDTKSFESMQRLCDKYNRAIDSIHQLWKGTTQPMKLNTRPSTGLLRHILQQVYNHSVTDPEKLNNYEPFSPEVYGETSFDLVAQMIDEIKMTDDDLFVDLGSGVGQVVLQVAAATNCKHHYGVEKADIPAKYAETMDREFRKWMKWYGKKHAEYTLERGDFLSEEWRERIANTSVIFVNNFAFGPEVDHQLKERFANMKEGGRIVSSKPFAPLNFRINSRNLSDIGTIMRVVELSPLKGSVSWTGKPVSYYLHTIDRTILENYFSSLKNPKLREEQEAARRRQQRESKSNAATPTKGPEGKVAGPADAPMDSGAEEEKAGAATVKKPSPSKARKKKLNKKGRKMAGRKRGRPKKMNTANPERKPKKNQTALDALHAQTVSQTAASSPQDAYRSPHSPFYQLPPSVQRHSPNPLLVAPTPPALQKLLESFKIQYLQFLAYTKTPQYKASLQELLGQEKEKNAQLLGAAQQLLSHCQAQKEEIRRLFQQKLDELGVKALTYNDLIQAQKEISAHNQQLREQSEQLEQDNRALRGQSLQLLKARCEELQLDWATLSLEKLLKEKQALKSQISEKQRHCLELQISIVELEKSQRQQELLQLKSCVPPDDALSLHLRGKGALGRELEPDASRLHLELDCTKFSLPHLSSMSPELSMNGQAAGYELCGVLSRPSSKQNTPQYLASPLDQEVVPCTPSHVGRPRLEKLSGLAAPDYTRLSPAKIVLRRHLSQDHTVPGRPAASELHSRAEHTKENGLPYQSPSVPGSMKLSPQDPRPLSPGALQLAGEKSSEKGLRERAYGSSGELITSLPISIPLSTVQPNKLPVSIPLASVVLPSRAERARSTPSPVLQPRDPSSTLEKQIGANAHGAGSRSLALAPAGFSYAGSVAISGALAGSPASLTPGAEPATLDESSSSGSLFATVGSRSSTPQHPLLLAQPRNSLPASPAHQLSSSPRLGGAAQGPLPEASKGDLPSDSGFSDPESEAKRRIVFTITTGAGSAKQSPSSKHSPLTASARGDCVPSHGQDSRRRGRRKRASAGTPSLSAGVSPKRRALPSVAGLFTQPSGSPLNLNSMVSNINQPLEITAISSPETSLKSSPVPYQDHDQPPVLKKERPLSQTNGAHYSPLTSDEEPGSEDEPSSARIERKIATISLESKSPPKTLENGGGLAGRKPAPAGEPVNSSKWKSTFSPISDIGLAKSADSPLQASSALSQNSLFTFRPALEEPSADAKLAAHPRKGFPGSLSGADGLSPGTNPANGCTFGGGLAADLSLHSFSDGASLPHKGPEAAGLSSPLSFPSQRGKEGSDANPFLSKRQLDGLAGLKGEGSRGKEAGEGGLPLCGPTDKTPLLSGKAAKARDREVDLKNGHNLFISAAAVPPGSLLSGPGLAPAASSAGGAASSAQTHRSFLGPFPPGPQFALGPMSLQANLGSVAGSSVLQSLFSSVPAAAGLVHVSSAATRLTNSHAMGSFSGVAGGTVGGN
T2 sequence (O14744 whole entry): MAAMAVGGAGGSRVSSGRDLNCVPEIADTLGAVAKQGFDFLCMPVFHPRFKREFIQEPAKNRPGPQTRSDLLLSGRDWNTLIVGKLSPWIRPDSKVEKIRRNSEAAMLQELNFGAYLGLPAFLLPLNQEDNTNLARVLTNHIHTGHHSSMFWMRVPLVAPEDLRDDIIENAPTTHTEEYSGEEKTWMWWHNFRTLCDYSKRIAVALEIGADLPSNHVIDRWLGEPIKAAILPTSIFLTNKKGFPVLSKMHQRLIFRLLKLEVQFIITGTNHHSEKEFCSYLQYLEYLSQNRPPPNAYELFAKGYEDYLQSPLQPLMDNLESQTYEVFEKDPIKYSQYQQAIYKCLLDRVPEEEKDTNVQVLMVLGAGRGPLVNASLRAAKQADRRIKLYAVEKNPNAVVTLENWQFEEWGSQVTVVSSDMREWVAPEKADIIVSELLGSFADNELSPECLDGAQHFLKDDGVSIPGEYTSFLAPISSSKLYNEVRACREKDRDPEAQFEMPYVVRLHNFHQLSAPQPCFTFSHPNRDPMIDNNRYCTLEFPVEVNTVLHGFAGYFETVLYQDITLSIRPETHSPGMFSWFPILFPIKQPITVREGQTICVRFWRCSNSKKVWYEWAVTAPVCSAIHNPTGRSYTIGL
Histone-lysine N-methyltransferase EHMT1 (Homo sapiens), sequence (Q9H9B1 whole entry): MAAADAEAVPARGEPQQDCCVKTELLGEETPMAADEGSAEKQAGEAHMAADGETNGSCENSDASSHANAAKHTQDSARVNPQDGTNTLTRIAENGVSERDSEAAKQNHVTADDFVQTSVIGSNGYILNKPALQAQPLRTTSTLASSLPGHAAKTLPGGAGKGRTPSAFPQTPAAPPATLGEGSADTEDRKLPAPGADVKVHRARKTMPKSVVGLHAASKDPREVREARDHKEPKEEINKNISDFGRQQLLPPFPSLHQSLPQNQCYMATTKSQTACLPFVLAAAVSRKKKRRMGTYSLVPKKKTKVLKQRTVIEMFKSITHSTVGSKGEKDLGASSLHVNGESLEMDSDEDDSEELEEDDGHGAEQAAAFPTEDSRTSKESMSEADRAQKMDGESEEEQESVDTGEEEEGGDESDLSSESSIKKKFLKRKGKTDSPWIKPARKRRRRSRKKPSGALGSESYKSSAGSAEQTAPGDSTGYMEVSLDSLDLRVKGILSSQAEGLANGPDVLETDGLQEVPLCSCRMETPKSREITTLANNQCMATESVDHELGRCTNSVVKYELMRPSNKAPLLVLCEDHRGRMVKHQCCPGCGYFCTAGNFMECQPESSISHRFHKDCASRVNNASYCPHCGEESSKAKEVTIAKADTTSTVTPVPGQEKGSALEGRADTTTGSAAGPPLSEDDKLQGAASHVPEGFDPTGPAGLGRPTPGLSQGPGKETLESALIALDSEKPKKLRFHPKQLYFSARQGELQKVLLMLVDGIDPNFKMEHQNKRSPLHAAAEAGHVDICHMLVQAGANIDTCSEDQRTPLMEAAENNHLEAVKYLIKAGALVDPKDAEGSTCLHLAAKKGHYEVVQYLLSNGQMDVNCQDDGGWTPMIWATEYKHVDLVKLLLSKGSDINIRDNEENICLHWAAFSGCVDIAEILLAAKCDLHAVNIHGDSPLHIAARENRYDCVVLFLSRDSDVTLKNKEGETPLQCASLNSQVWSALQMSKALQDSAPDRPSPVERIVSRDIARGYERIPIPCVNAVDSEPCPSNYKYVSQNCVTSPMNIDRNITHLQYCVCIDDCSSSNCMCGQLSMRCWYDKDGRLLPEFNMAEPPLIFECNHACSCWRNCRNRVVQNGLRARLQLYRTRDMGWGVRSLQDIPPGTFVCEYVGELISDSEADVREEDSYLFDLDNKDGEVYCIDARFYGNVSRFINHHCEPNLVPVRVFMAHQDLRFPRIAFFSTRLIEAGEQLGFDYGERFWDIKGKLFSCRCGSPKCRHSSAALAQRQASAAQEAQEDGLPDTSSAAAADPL
Histone-lysine N-methyltransferase KMT5C (Homo sapiens), sequence (Q86Y97 whole entry, looked up): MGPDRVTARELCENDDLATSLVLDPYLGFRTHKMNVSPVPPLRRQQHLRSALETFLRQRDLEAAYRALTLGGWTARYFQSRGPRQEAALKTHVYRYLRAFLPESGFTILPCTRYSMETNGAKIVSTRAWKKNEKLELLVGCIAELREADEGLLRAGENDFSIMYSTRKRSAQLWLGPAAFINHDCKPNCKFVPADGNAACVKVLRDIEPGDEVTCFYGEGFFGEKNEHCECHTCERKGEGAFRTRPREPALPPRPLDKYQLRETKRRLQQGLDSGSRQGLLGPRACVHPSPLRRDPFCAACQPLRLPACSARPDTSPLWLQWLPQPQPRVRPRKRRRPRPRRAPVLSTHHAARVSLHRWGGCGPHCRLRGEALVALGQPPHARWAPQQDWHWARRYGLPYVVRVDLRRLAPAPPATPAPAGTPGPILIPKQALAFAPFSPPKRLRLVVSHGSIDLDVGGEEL
Histone-lysine N-methyltransferase SUV39H2 (Homo sapiens), sequence (Q9H5I1 whole entry): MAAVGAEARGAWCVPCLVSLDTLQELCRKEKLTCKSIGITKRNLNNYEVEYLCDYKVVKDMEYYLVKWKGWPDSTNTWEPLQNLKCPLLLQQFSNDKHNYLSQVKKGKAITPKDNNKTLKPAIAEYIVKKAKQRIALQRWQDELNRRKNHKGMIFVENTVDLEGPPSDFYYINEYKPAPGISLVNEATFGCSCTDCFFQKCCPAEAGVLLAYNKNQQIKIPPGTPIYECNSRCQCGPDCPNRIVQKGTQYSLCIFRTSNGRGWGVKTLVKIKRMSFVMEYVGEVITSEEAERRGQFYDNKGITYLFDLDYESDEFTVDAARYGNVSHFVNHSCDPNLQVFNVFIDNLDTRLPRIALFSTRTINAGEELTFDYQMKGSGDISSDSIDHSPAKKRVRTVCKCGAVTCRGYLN
Protein arginine N-methyltransferase 3 (Homo sapiens), sequence (O60678 2-531 limits assumed): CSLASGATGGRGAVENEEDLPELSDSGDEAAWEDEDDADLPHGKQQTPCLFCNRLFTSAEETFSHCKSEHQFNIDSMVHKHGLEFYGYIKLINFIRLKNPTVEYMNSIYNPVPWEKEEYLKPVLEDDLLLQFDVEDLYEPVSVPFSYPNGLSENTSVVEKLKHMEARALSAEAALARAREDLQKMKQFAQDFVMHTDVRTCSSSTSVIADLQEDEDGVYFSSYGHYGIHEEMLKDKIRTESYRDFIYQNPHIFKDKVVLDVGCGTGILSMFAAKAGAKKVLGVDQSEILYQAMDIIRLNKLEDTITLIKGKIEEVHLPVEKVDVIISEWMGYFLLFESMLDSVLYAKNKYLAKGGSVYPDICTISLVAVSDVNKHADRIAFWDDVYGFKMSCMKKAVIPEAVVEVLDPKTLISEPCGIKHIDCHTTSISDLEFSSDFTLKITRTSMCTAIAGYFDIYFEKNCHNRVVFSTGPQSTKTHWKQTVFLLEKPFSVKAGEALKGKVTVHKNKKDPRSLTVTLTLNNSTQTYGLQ

With `C[C@H]1O[C@@H](O[C@H]2[C@@H](O)C[C@H](O[C@H]3[C@@H](O)C[C@H](O[C@H]4CC[C@@]5(C)[C@H](CC[C@@H]6[C@@H]5C[C@@H](O)[C@]5(C)[C@@H](C7=CC(=O)OC7)CC[C@]65O)C4)O[C@@H]3C)O[C@@H]2C)C[C@H](O)[C@@H]1O` [DIGOXIN], the apparent permeability from apical to basolateral (Papp A→B) at 1.5 h, 10 µM in series [1] turned out to be 0.4 ×10⁻⁶ cm/s. The Papp B→A at 1.5 h, 10 µM in series [2] turned out to be 13.2 ×10⁻⁶ cm/s.

For the compound `COCCc1ccc(OCC(O)CNC(C)C)cc1` (centres undefined) [METOPROLOL], the apical-to-basolateral permeability (Papp A→B) at 1.5 h, 10 µM in series [1] is 68.2 ×10⁻⁶ cm/s. In series [2], the apparent permeability from basolateral to apical (Papp B→A) at 1.5 h, 10 µM turned out to be 31.1 ×10⁻⁶ cm/s.

For the compound `Cc1ccc(NC(=O)NCCCN(C[C@H]2O[C@@H](n3cnc4c(N)ncnc43)[C@H](O)[C@@H]2O)C(C)C)cc1`, the IC50 in series [3] (read-out: IC50) was 40.3 nM. In addition, the Kd in series [4] and in [5] was 26.9 nM each time. In addition, in [6], the result was Active.

Regarding `CC(C)(C)c1ccc(NC(=O)NCCCNC[C@H]2O[C@@H](n3cc(Br)c4c(N)ncnc43)[C@H](O)[C@@H]2O)cc1`, the 50% inhibitory concentration (IC50) in series [3] (read-out: IC50) was 3.6 nM. In addition, the Kd in series [4] and in series [5] was 3.35 nM throughout. Moreover, the result in series [6] was Active.

Consider `CC(C)N(CCCNC(=O)Nc1ccc(C(C)(C)C)cc1)C[C@H]1O[C@@H](n2ccc3c(N)ncnc32)[C@H](O)[C@@H]1O`, for which the apparent permeability from basolateral to apical (Papp B→A) at 1.5 h, 10 µM in series [2] turned out to be 5.4 ×10⁻⁶ cm/s. Further, the concentration for half-maximal inhibition (IC50) was 264 nM in series [7], 500 nM in [12] and 84 nM in [19]. The inhibition result in series [8], in [9], in [10], in series [11], in [13] and in [14] was “inactive” each time. In addition, the inhibition entry in series [16], in [17], in [18], in series [20], in series [21] and in [22] was “inactive” throughout. In addition, the inhibition result in series [23] was “inactive”. Also, the figures for the Activity entry in [15] and in series [24] were “Dose-Dependent Effect” and “Tde”, respectively. Moreover, the result in series [6] was Active.

Consider `CC(C)N(CCCNC(=O)c1ccc(C(C)(C)C)cc1)C[C@H]1O[C@@H](n2cnc3c(N)ncnc32)[C@H](O)[C@@H]1O`, for which the half-inhibitory concentration (IC50) entry in series [3] is “Not Active”.

On to `CC(C)N(CCCNC(=O)Nc1ccc(C(C)(C)C)cc1)C[C@H]1O[C@@H](n2cnc3c(N)ncnc32)[C@H](O)[C@@H]1O`, for which the result in series [6] was Active.
